pIC50, pKi: −log10 of the molar value.
Species on record: Mus musculus
Assay: Inhibition of LPS-induced nuclear factor-kappa B (NFkB) activation and TNF production in mouse
Format: functional, organism-based
Method in brief: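 Female Balb/c mice, 6–8 weeks old, n=8 per group, received LPS (E. coli 0111:B4) at 50 ug/kg i.p. in sterile saline. Blood was taken 90 min later and serum TNF-α measured by ELISA. Compound was dosed i.v. or orally, as solutions in various vehicles, before or at the time of LPS injection.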

SMILES	pIC50
COC(=O)[C@H](Cc1ccccc1)NC(=O)c1c(C)n(CCN2CCOCC2)c2c(OC)cccc12	4.92
Cc1c(C(=O)c2cccc3ccccc23)c2cccc3c2n1[C@H](CN1CCOCC1)CO3 [WIN-552122]	5.10

Target: T1, Cannabinoid receptor 2 (Homo sapiens, UniProt P34972)
T1 sequence (P34972 whole entry): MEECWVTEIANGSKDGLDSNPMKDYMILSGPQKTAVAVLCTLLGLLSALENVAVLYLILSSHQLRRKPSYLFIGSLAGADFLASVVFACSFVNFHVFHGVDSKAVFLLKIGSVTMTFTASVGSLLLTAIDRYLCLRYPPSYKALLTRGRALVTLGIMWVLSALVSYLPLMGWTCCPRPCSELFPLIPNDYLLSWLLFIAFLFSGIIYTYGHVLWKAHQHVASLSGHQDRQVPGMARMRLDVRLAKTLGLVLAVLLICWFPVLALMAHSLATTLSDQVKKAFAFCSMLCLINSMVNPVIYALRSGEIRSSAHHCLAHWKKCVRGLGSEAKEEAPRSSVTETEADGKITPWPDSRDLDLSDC
Assay: Displacement of WIN-55212-2-Mesylate [573H] from human CB2 receptor expressed in CHO cells at 100 nM
Format: cell-based
Method in brief: (§1)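 Membranes (50 µg) from CHO-K1 cells expressing human CB2 or CB1. Tracer is [5,7-3H]WIN 55,212-2 mesylate for CB2 and CP55,940 for CB1, routinely at 10 nM. Incubated with test compound in HEPES pH 7.4 buffer (EDTA, MgCl₂, 0.3% BSA) for 2 h at room temperature with shaking. Bound label is collected by filtration and counted by scintillation. Single-point values are % inhibition at […] test compound.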

SMILES	inhibition [%]
COc1cc(OC)c2c(c1)c(C(=O)N[C@@H]1C3(C)CCC(C3)C1(C)C)c(C)n2CCN1CCOCC1 (some centres undefined)	0
COc1ccc(Cl)c2c(C(=O)N[C@@H]3C4(C)CCC(C4)C3(C)C)c(C)n(CCN3CCOCC3)c12 (some centres undefined)	11
COc1cccc2c(C(=O)N[C@@H](Cc3ccccc3)C(=O)N(C)C)c(C)n(CCN3CCOCC3)c12	29
COc1c(Cl)ccc2c(C(=O)N[C@@H]3C4(C)CCC(C4)C3(C)C)c(C)n(CCN3CCOCC3)c12 (some centres undefined)	15
CC[C@H](Cc1ccccc1)NC(=O)c1c(C)n(CCN2CCOCC2)c2c(OC)cccc12	18
COc1ccc2c(C(=O)N[C@@H]3C4(C)CCC(C4)C3(C)C)c(C)n(CCN3CCOCC3)c2c1OC (some centres undefined)	0
CCCc1c(C(=O)N[C@@H]2C3(C)CCC(C3)C2(C)C)c2cccc(OC)c2n1CCN1CCOCC1 (some centres undefined)	6
COC[C@H](Cc1ccccc1)NC(=O)c1c(C)n(CCN2CCOCC2)c2c(OC)cccc12	6
COc1cccc2c(C(=O)N[C@@H](Cc3ccccc3)c3cc[nH]n3)c(C)n(CCN3CCOCC3)c12	7
COc1ccc(Br)c2c(C(=O)N[C@@H]3C4(C)CCC(C4)C3(C)C)c(C)n(CCN3CCOCC3)c12 (some centres undefined)	42
COc1ccc(C#N)c2c(C(=O)N[C@@H]3C4(C)CCC(C4)C3(C)C)c(C)n(CCN3CCOCC3)c12 (some centres undefined)	33
COc1cccc2c(C(=O)NC3C4(C)CCC(C4)C3(C)C)c(C)n(CCN3CCCC3)c12 (centres undefined)	25
COc1cccc2c(C(=O)N[C@H](C#N)Cc3ccccc3)c(C)n(CCN3CCOCC3)c12	18

Target: T1, Cannabinoid receptor 2
Assay: Binding affinity against human CB2 receptor expressed in CHO cells by using WIN-55212-2 Mesylate [573H] as Radioactive tracer
Format: cell-based
Method in brief: as §1

SMILES	pKi
COc1cccc2c(C(=O)N[C@@H]3C4(C)CCC(C4)C3(C)C)c(C)n(CCN3CCOCC3)c12 (some centres undefined)	7.39
CCCCCn1c(C)c(C(=O)NC2C(C)(C)[C@@H]3CC[C@@]2(C)C3)c2cccc(OC)c21 (some centres undefined)	8.30
COc1cccc2c(C(=O)N[C@@H]3C(C)(C)[C@@H]4CC[C@@]3(C)C4)c(C)n(CCN3CCCCC3)c12	7.05
COc1cccc2c(C(=O)N[C@@H]3C4(C)CCC(C4)C3(C)C)cn(CCN3CCOCC3)c12 (some centres undefined)	7.89
COc1cccc2c(C(=O)NC3C(C)(C)[C@@H]4CC[C@@]3(C)C4)c(C)n(CCCN3CCOCC3)c12 (some centres undefined)	7.60
COc1cccc2c(C(=O)N[C@@H](Cc3ccccc3)c3ccno3)c(C)n(CCN3CCOCC3)c12	6.77
COc1cccc2c(C(=O)NC3C(C)(C)[C@@H]4CC[C@@]3(C)C4)c(C)n(CCN(C)C)c12 (some centres undefined)	6.30
COc1cccc2c(C(=O)NC3CCCC3(C)C)c(C)n(CCN3CCOCC3)c12 (centres undefined)	6.69
CCc1c(C(=O)N[C@H]2C3(C)CCC(C3)C2(C)C)c2cccc(OC)c2n1CCN1CCOCC1 (some centres undefined)	6.99
CO/N=C(\C)[C@H](Cc1ccccc1)NC(=O)c1c(C)n(CCN2CCOCC2)c2c(OC)cccc12	6.74
COC(=O)[C@H](Cc1ccccc1)NC(=O)c1c(C)n(CCN2CCOCC2)c2ccccc12	6.60
COc1cc(Cl)cc2c(C(=O)N[C@@H]3C4(C)CCC(C4)C3(C)C)c(C)n(CCN3CCOCC3)c12 (some centres undefined)	6.60
COc1cccc2c(C(=O)N[C@@H](Cc3ccccc3)C(C)=O)c(C)n(CCN3CCOCC3)c12	8.10
COc1cccc2c(C(=O)NC3CC(C)(C)CCC3(C)C)cn(CCN3CCOCC3)c12 (centres undefined)	7.66
COc1cccc2c(C(=O)N[C@H]3C4(C)CCC(C4)C3(C)C)c(C)n(CCN3CCOCC3)c12 (some centres undefined)	7.52
COCCn1c(C)c(C(=O)NC2C(C)(C)[C@@H]3CC[C@@]2(C)C3)c2cccc(OC)c21 (some centres undefined)	7.22
COc1cccc2c(C(=O)N[C@@H](C)Cc3ccccc3)cn(CCN3CCOCC3)c12	7.15
COc1cccc2c(C(=O)NC3CC(C)(C)CCC3(C)C)c(C)n(CCN3CCOCC3)c12 (centres undefined)	7.42
COc1cc(F)cc2c(C(=O)N[C@H]3C4(C)CCC(C4)C3(C)C)c(C)n(CCN3CCOCC3)c12 (some centres undefined)	7.74
COC(=O)[C@H](Cc1cscn1)NC(=O)c1c(C)n(CCN2CCOCC2)c2c(OC)cccc12	7.70
COc1cccc2c(C(=O)NC3C4(C)CCC(C4)C3(C)C)cn(CCN3CCOCC3)c12 (centres undefined)	7.92
COc1cccc2c(C(=O)N[C@H](C)Cc3ccccc3)c(C)n(CCN3CCOCC3)c12	6.58
COC(=O)[C@H](Cc1cccc(Cl)c1)NC(=O)c1c(C)n(CCN2CCOCC2)c2c(OC)cccc12	7.51
COC(=O)[C@H](Cc1cccs1)NC(=O)c1c(C)n(CCN2CCOCC2)c2c(OC)cccc12	7.92
CNC(=O)[C@H](Cc1ccccc1)NC(=O)c1c(C)n(CCN2CCOCC2)c2c(OC)cccc12	6.53
CCC(=O)[C@H](Cc1ccccc1)NC(=O)c1c(C)n(CCN2CCOCC2)c2c(OC)cccc12	7.62
COc1cccc2c(C(=O)N[C@@H](Cc3ccccc3)c3ccon3)c(C)n(CCN3CCOCC3)c12	6.63

Target: Cannabinoid receptor (Homo sapiens) (UniProt P34972+P21554)
Sequence (P21554 whole entry, looked up): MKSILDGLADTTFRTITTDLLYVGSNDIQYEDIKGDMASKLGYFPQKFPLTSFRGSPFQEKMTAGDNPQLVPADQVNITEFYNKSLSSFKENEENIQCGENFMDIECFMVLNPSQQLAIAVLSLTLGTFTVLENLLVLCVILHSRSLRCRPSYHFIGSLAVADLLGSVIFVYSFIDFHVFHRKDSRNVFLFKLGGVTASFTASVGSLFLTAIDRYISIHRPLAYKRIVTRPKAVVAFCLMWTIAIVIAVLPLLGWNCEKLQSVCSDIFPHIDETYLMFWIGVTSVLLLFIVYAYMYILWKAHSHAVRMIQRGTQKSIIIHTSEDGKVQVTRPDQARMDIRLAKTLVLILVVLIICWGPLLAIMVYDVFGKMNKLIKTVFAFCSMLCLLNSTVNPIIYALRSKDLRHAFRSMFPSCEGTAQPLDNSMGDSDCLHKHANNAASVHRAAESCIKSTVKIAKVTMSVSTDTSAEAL
Sequence (P34972 whole entry, looked up): as the sequence (P34972 whole entry) above
Assay: Ratio of binding affinity of the CB1 receptor to that of CB2 receptor; NT means not tested
Format: protein assay
Method in brief: as §1

SMILES	Ratio
CCCCCOc1cc(/C=C/C(=O)N[C@@H](Cc2ccccc2)C(=O)OC)ccc1OC	0.59

Target: T2, Cannabinoid receptor 1 (Homo sapiens, UniProt P21554)
T2 sequence (P21554 whole entry): as the sequence (P21554 whole entry, looked up) above
Assay: Binding affinity against human Cannabinoid receptor 1 expressed in CHO cells by using CP-55940 as Radioactive tracer
Format: cell-based

SMILES	pKi
CCCCCOc1cc(/C=C/C(=O)N[C@@H](Cc2ccc(O)cc2)C(=O)OC)ccc1OC	5.24
COC(=O)[C@H](Cc1ccccc1)NC(=O)c1c(C)n(CCN2CCOCC2)c2c(OC)cccc12	5.40

Target: T2, Cannabinoid receptor 1
Assay: Binding affinity against human Cannabinoid receptor 1 expressed in CHO cells by using CP-55940 as Radioactive tracer at 1 uM
Format: cell-based

SMILES	inhibition [%]
CCCCCOc1cc(/C=C/C(=O)N[C@@H](Cc2ccccc2)C(=O)OC)ccc1OC	51

Target: T1, Cannabinoid receptor 2
Assay: Binding affinity against human Cannabinoid receptor 2 expressed in CHO cells by using WIN-55212-2 Mesylate [573H] as Radioactive tracer
Format: cell-based
Method in brief: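 Membranes (50 µg) from CHO-K1 cells expressing human CB2 or CB1. Incubated with test compound in HEPES pH 7.4 buffer (EDTA, MgCl₂, 0.3% BSA) for 2 h at room temperature with shaking. Bound label is collected by filtration and counted by scintillation.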

SMILES	pKi
CCCCCOc1cc(/C=C/C(=O)N[C@@H](Cc2ccccc2)C(=O)OC)ccc1OC	7.07
CCCCCOc1cc(/C=C/C(=O)N[C@@H](Cc2ccc(O)cc2)C(=O)OC)ccc1OC	6.92
COC(=O)[C@H](Cc1ccccc1)NC(=O)c1c(C)n(CCN2CCOCC2)c2c(OC)cccc12	8.10

From ChEMBL document CHEMBL1134897, “C-3 Amido-indole cannabinoid receptor modulators” (Bioorg Med Chem Lett, 2002)
